The text below walks through data of ChEMBL document CHEMBL3351655, “Scaffold decoration at positions 5 and 8 of 1,2,4-triazolo[1,5-c]pyrimidines to explore the antagonist profiling on adenosine receptors: a preliminary structure-activity relationship study” (J Med Chem, 2014).

Assay [1] concerns the target Adenosine receptors; A1 & A3 (Homo sapiens) (UniProt P30542+P0DMS8). Put plainly: Selectivity ratio of Ki for human adenosine A1 receptor expressed in CHO cells to Ki for human adenosine A3 receptor expressed in CHO cells. The assay is classed as cell-based.
The subject of assay [2] is CHO. Put plainly: Selectivity ratio of Ki for human adenosine A2A receptor expressed in CHO cells to Ki for human adenosine A3 receptor expressed in CHO cells. The assay is classed as cell-based.
The test system of assay [3] is CHO. The assay can be described thus: Selectivity ratio of Ki for human adenosine A1 receptor expressed in CHO cells to Ki for human adenosine A2A receptor expressed in CHO cells. Format: cell-based.
In another assay the target is T1, Adenosine receptor A1 (Homo sapiens, UniProt P30542).
T1 sequence (P30542 whole entry): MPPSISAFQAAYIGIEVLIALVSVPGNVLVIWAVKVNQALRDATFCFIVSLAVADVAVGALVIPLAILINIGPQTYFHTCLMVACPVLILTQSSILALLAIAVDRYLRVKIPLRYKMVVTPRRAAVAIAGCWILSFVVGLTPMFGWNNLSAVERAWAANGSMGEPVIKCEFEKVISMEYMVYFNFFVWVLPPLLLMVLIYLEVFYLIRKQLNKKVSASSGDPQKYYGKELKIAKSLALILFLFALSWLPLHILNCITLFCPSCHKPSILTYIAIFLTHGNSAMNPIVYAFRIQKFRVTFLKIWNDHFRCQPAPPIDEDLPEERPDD
Put plainly: Displacement of [3H]CCPA from human adenosine A1 receptor expressed in CHO cells. The assay is classed as cell-based. The essentials: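 Stably transfected CHO cells were homogenised and spun at 1000g to remove nuclei and fragments. Membranes were then pelleted at 100 000g, resuspended in binding buffer, frozen in liquid nitrogen and stored. Radioligand was [³H]CCPA, with nonspecific binding defined by 1 mM theophylline.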
(Loss of bound radioactivity is the signal in a displacement assay; it reports binding, not function.)

In the next assay the target is Adenosine receptor A2a (Homo sapiens, UniProt P29274). The assay can be described thus: Displacement of [3H]NECA from human adenosine A2A receptor expressed in CHO cells. Format: cell-based.
Adenosine receptor A2a, sequence (P29274 whole entry): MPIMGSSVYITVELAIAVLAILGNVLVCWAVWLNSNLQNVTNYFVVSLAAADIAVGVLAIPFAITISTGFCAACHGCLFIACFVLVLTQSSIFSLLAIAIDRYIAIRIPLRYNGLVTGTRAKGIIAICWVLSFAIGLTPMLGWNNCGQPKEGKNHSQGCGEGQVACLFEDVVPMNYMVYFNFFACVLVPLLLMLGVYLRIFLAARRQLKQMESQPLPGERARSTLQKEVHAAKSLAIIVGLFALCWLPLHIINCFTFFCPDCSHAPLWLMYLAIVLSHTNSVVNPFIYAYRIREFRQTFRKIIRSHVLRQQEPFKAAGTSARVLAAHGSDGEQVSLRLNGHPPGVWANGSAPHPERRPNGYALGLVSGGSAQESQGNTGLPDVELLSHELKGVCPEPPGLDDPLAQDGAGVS
In a further assay the target is T2, Adenosine receptor A3 (Homo sapiens, UniProt P0DMS8).
T2 sequence (P0DMS8 whole entry): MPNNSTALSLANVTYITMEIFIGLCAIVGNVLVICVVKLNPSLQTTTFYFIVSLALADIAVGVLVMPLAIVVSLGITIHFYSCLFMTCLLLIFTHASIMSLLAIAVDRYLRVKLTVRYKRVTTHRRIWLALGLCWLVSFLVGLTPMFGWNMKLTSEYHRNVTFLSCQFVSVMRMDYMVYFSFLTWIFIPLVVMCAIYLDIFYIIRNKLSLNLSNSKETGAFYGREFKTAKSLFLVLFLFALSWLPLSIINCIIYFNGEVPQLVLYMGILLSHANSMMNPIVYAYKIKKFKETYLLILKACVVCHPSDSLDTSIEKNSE
The assay can be described thus: Displacement of [3H]NECA from human adenosine A3 receptor expressed in CHO cells. Format: cell-based. A digest of the protocol:
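Radioligand [³H]NECA was used on membranes from stably transfected CHO cells, prepared by a 1000g clearing spin then pelleting at 100 000g. Pellets were resuspended in binding buffer, frozen in liquid nitrogen and stored. Nonspecific binding was defined with 100 μM R-PIA.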

A further assay has as its target T3, Adenosine receptor A2b (Homo sapiens, UniProt P29275).
T3 sequence (P29275 whole entry): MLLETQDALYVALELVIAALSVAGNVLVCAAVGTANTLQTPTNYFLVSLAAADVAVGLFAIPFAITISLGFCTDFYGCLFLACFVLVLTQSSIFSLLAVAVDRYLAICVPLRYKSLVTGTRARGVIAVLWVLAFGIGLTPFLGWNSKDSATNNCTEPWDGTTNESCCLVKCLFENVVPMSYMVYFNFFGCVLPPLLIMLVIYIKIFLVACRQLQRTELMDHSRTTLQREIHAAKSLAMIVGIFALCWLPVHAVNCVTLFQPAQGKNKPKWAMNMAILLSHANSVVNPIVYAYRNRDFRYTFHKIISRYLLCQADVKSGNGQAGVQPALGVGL
Put plainly: Antagonist activity at human adenosine A2B receptor expressed in CHO cells assessed as inhibition of NECA-stimulated adenylyl cyclase activity. The assay is classed as functional, cell-based. A digest of the protocol:
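Membranes from stably transfected CHO cells, made with a single high-speed centrifugation of the homogenate. Incubated 20 min with about 150 000 cpm [α-³²P]ATP, in a mixture without EGTA and NaCl. IC50 for concentration-dependent inhibition of NECA-stimulated adenylyl cyclase was fitted with the Hill equation and converted to Ki by Cheng–Prusoff.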

On to `O=C(O)c1cnc(NCc2ccc(C(F)(F)F)cc2)n2nc(-c3ccco3)nc12`, for which the Ratio Ki is above 6.29 in assay [1], 1.13 in the assay on CHO [2] and above 5.55 in the assay on CHO [3]. The Ki is above 100000 nM on Adenosine receptor A1, 18000 nM at Adenosine receptor A2a, 15900 nM at Adenosine receptor A3 and above 30 µM on Adenosine receptor A2b.

For the molecule `COc1ccc(CNc2ncc(C(=O)NCCc3ccccc3)c3nc(-c4ccco4)nn23)cc1OC`, the Ratio Ki in assay [1] was 4.39; in the assay with CHO [2] it was 0.74; in the assay on CHO [3], 5.9. Moreover, the inhibition constant (Ki) was 385 nM on Adenosine receptor A1, 65.2 nM on Adenosine receptor A2a, 87.7 nM at Adenosine receptor A3 and above 30 µM at Adenosine receptor A2b.

Turning to `CNC(=O)c1cnc(NC(=O)Cc2ccccc2)n2nc(-c3ccco3)nc12`, the Ratio Ki in assay [1] came to 0.25; in the assay with CHO [2], 0.01; in the assay with CHO [3], 23.9. The Ki at Adenosine receptor A1 was found to be 296 nM; at Adenosine receptor A2a it was 12.4 nM; at Adenosine receptor A3 it was 1190 nM; at Adenosine receptor A2b, 4.84 µM.

Regarding `CCCCCNc1ncc(C(=O)O)c2nc(-c3ccco3)nn12`, the Ratio Ki in assay [1] turned out to be 0.39; in the assay with CHO [2] it was 1.02; in the assay with CHO [3] it was 0.39. Moreover, the Ki at Adenosine receptor A1 is 10400 nM; on Adenosine receptor A2a it was 26900 nM; on Adenosine receptor A3, 26300 nM; on Adenosine receptor A2b it was above 10 µM.

Take `CC(C)Nc1ncc(C(=O)O)c2nc(-c3ccco3)nn12`: the Ratio Ki in assay [1] stood at 0.26; in the assay on CHO [2] it was 0.44; with CHO [3] it was 0.59. Moreover, the Ki is 4490 nM at Adenosine receptor A1, 7660 nM at Adenosine receptor A2a, 17500 nM at Adenosine receptor A3 and above 10 µM at Adenosine receptor A2b.

For `CCOC(=O)c1cnc(N2CCCC2)n2nc(-c3ccco3)nc12`, the Ratio Ki in assay [1] is 18.7; in the assay on CHO [2], 12.2; with CHO [3] it was 1.53. In addition, the Ki at Adenosine receptor A1 was 15600 nM; on Adenosine receptor A2a, 10200 nM; at Adenosine receptor A3, 836 nM; at Adenosine receptor A2b, above 10 µM.

Turning to `CCOC(=O)c1cnc(NCCOC)n2nc(-c3ccco3)nc12`, the Ratio Ki in assay [1] was found to be 21.6; in the assay on CHO [2], 2.78; in the assay with CHO [3], 7.77. In addition, the Ki is 2270 nM on Adenosine receptor A1, 292 nM at Adenosine receptor A2a, 105 nM on Adenosine receptor A3 and above 10 µM on Adenosine receptor A2b.

For `CNC(=O)c1cnc(NCc2ccc(OC)c(OC)c2)n2nc(-c3ccco3)nc12`, the Ratio Ki is 1.52 in assay [1], 0.09 with CHO [2] and 16.6 in the assay with CHO [3]. Moreover, the inhibition constant (Ki) on Adenosine receptor A1 was 428 nM; on Adenosine receptor A2a, 25.8 nM; on Adenosine receptor A3, 282 nM; on Adenosine receptor A2b, 2.49 µM.

Turning to `CCOC(=O)c1cnc(NCc2ccc(Cl)cc2)n2nc(-c3ccco3)nc12`, the Ratio Ki in assay [1] stood at 15.2; in the assay on CHO [2], 1.29; with CHO [3], 11.8. The Ki at Adenosine receptor A1 is 866 nM; at Adenosine receptor A2a it was 73.2 nM; on Adenosine receptor A3 it was 56.8 nM; at Adenosine receptor A2b, 1.63 µM.

In the case of `CCOC(=O)c1cnc(NC2CCCCC2)n2nc(-c3ccco3)nc12`, the Ratio Ki in assay [1] was 1.08; with CHO [2] it was 0.45; with CHO [3], 2.39. Also, the Ki was 141 nM on Adenosine receptor A1, 58.9 nM at Adenosine receptor A2a, 131 nM on Adenosine receptor A3 and above 10 µM on Adenosine receptor A2b.

Consider `CCOC(=O)c1cnc(SC)n2nc(-c3ccco3)nc12`, for which the results for the Ratio Ki (in assay [1]; with CHO [2]; in the assay with CHO [3]) were 2.17, 3.6 and 0.6, respectively. Also, the Ki at Adenosine receptor A1 was 5720 nM; at Adenosine receptor A2a, 9500 nM; on Adenosine receptor A3, 2640 nM; on Adenosine receptor A2b, above 30 µM.

Turning to `CCOC(=O)c1cnc(NOC)n2nc(-c3ccco3)nc12`, the results for the Ratio Ki (in assay [1]; in the assay with CHO [2]; in the assay on CHO [3]) were 5.47, 0.18 and 31, respectively. The inhibition constant (Ki) on Adenosine receptor A1 is 6510 nM; at Adenosine receptor A2a it was 210 nM; on Adenosine receptor A3 it was 1190 nM; at Adenosine receptor A2b, above 10 µM.

Regarding `CCOC(=O)c1cnc(NCC(C)C)n2nc(-c3ccco3)nc12`, the values for the Ratio Ki (in assay [1]; in the assay with CHO [2]; in the assay with CHO [3]) were 1.87, 1.82 and 1.03, respectively. In addition, the Ki at Adenosine receptor A1 came to 45.6 nM; on Adenosine receptor A2a it was 44.4 nM; on Adenosine receptor A3, 24.4 nM; at Adenosine receptor A2b it was 7.15 µM.

As to `CCCCC(CC)CNc1ncc(C(=O)OCC)c2nc(-c3ccco3)nn12` (centres undefined), the Ratio Ki in assay [1] amounted to 29.3; with CHO [2], 5.47; in the assay on CHO [3], 5.35. The inhibitory constant (Ki) on Adenosine receptor A1 was 1150 nM; at Adenosine receptor A2a it was 215 nM; at Adenosine receptor A3, 39.3 nM; on Adenosine receptor A2b, above 10 µM.

As to `O=C(O)c1cnc(NCc2ccccc2)n2nc(-c3ccco3)nc12`, the Ratio Ki in assay [1] stood at 2.28; with CHO [2], 1.64; in the assay on CHO [3], 1.39. Besides, the Ki is 5090 nM on Adenosine receptor A1, 3660 nM at Adenosine receptor A2a, 2230 nM at Adenosine receptor A3 and above 10 µM on Adenosine receptor A2b.

Turning to `CCOC(=O)c1cnc(NC2CC2)n2nc(-c3ccco3)nc12`, the Ratio Ki in assay [1] is 6.38; in the assay on CHO [2], 3.93; in the assay on CHO [3], 1.62. For the same molecule, the Ki on Adenosine receptor A1 was 60.7 nM; at Adenosine receptor A2a it was 37.4 nM; on Adenosine receptor A3, 9.52 nM; at Adenosine receptor A2b, 2.26 µM.

For `CCOC(=O)c1cnc(NCc2ccc(C(F)(F)F)cc2)n2nc(-c3ccco3)nc12`, the Ratio Ki was found to be 4.92 in assay [1], 0.65 in the assay on CHO [2] and 7.61 in the assay on CHO [3]. In addition, the inhibitory constant (Ki) at Adenosine receptor A1 turned out to be 1590 nM; at Adenosine receptor A2a it was 209 nM; on Adenosine receptor A3 it was 323 nM; at Adenosine receptor A2b, 2.04 µM.

Turning to `CCOC(=O)c1cnc(NCc2ccc(F)cc2)n2nc(-c3ccco3)nc12`, the Ratio Ki worked out at 20.1 in assay [1], 0.85 with CHO [2] and 23.7 in the assay with CHO [3]. In addition, the Ki at Adenosine receptor A1 was found to be 932 nM; on Adenosine receptor A2a it was 39.3 nM; on Adenosine receptor A3, 46.3 nM; at Adenosine receptor A2b it was 1.97 µM.

On to `CCOC(=O)c1cnc(NCc2ccc(OC)c(OC)c2)n2nc(-c3ccco3)nc12`, for which the Ratio Ki in assay [1] was 8.14; in the assay with CHO [2], 3; with CHO [3] it was 2.71. Also, the inhibition constant Ki on Adenosine receptor A1 came out at 315 nM; on Adenosine receptor A2a, 116 nM; at Adenosine receptor A3, 38.7 nM; at Adenosine receptor A2b, 13.3 µM.

As to `CCOC(=O)c1cnc(N(C)C)n2nc(-c3ccco3)nc12`, the Ratio Ki amounted to 48.7 in assay [1], 23.6 in the assay with CHO [2] and 2.07 with CHO [3]. Further, the Ki on Adenosine receptor A1 was 13400 nM; on Adenosine receptor A2a, 6480 nM; on Adenosine receptor A3, 275 nM; at Adenosine receptor A2b, above 10 µM.

For `O=C(Nc1ncc(C(=O)NCCc2ccccc2)c2nc(-c3ccco3)nn12)NC1CCCCC1`, the figures for the Ratio Ki (in assay [1]; in the assay on CHO [2]; with CHO [3]) were above 23.7, 0.18 and above 129, respectively. The Ki is above 100000 nM on Adenosine receptor A1, 773 nM on Adenosine receptor A2a, 4220 nM on Adenosine receptor A3 and above 30 µM on Adenosine receptor A2b.

In the case of `Cc1ccc(CNc2ncc(C(=O)O)c3nc(-c4ccco4)nn23)cc1`, the Ratio Ki came to 3.63 in assay [1], 1.58 in the assay on CHO [2] and 2.29 in the assay on CHO [3]. Further, the Ki was 2730 nM at Adenosine receptor A1, 1190 nM on Adenosine receptor A2a, 751 nM at Adenosine receptor A3 and above 10 µM at Adenosine receptor A2b.

A word on the Ki: it is a measure of affinity in units of concentration, obtained from inhibition or displacement.
